Screening results (PubChem BioAssay)
Most compounds without a hit are left out; they make up all but 1.2% or so of the library.
MMP-13 inhibitor: MMP13 (human) collagenase inhibition; P45452; MMP-13 fTHP FRET cleavage, Mca fluorescence; inhibition, % at 4 µM; hit rate 0.07% among 65,000; AID 570;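 active means inhibition above the mean of compound-free control plate wells plus 3 SD, cut at about 14% in these data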;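 further: 0% = DMSO wells and 100% = wells with reference MMP-13 inhibitor after basal subtraction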
JNK3 inh: inhibitors of human JNK3 kinase | P53779 | purified JNK3 kinase activity, HTS | inhibition, % at 8 µM | hit rate 0.61% among 60,000 | AID 746; in the data active means inhibition above about 17%;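 further: 0% = DMSO and 100% = reference inhibitor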
S1P1 ag pot: activates or potentiates agonism at human S1P1 receptor; activation, % at 9.5 µM; S1P1 CRE-bla cells, forskolin, beta-lactamase FRET, potentiator mode; S1P1 agonist co-added at EC20, 2 nM; 100% = saturating reference agonist, 0% = basal; hit rate 0.57% among 56,000; P21453; AID 449;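 active means activation above a cutoff set at the mean activation of all tested compounds plus 3 SD, cut at about 54% in these data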;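 further: forskolin at 4 µM as EC80 and the EC20 agonist is SEW2871; 100% = SEW2871 at its EC100 plus forskolin at EC80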
PKA inh: blocks human protein kinase A activity | inhibition, % at 6 µM | P17612 | hit rate 0.1% among 65,000 | PKA Kemptide phosphorylation, Kinase-Glo ATP luminescence;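 active means inhibition above the screen-wide mean inhibition plus 3 SD, cut at about 21% in these data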
ROCK2 blocker: ROCK2 (human) kinase inhibition. inhibition, % at 6 µM. hit rate 0.35% among 60,000. purified ROCK2, Kinase-Glo ATP depletion luminescence. AID 604. O75116;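 active means inhibition above the screen-wide mean inhibition plus 3 SD, cut at about 18% in these data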;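 further: plate controls were DMSO wells for no effect and Y-27632 control wells after no-enzyme background subtraction for full effect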
S1P3 ag: S1P3 (human) receptor agonism; Q99500; S1P3 NFAT-BLA reporter cells, FRET ratio; relative to 1 µM S1P, basal subtracted; activation, % at 4.5 µM; hit rate 0.1% among 60,000; AID 373;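 active means activation above the screen-wide mean plus 3 SD, cut at about 4.5% in these data, passing the limit was not always enough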
Target sequence (Q99500 whole entry, looked up): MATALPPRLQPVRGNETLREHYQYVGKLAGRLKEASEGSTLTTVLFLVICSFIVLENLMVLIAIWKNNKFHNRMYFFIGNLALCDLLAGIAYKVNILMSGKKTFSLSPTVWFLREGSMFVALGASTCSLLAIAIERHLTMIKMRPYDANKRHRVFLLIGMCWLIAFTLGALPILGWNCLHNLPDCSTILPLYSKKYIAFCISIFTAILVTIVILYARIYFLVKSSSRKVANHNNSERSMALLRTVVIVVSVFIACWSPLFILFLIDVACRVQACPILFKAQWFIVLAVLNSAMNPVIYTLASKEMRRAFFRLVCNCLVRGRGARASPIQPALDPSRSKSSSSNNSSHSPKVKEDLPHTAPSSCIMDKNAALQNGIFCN
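Assay system: CHO cells stably expressing human S1P3, Gα16 and NFAT-β-lactamase reporter. Timing: overnight plating, 4 h compound 37 °C, 2 h substrate RT. Signal: β-lactamase FRET emission ratio 460/535 nm. Measure: percent activation versus median 1 µM S1P response, basal-subtracted, per plate. Repeats: primary screen single test, confirmation screen in triplicate.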
* marks the source's active call; other numbers are inactive results; nt = not tested or not shown.

SMILES	MMP-13 inhibitor	JNK3 inh	S1P1 ag pot	PKA inh	ROCK2 blocker	S1P3 ag
CCN(C(=O)c1ccc(C(C)(C)C)cc1)c1nnc(Cn2nnc3ccccc32)s1	-2	-5	130*	-8	-6	-2
O=c1c2ccccc2nc2sc3ccccc3n12	-15	8	-40	6	7	0
COC(=O)c1ccccc1NC(=O)NCc1cccnc1	0	24*	7	10	6	-1
CC(C)Cn1c(=O)c(C(=O)Nc2ccccc2S(N)(=O)=O)c(O)c2ccccc21	-7	3	120*	8	4	-2
Clc1ccccc1Cn1nnc2c(N3CCCC3)ncnc21	-4	0	-12	4	5	1
COc1ccccc1Oc1ccc2c(c1)C(=O)N(c1cccc(O)c1)C2=O	2	-1	94*	-3	0	-2
CC(C)(C)c1cc(CNC2CS(=O)(=O)C[C@@H]2O)cc(C(C)(C)C)c1O (some centres not stated)	-1	3	-14	4	1	-1
CNc1oc(-c2ccc(OCc3ccccc3)cc2)nc1C#N	-153	5	73*	1	0	0
COc1ccc(-c2nc(-c3ccccc3OC)no2)cc1OC	-1	-2	83*	11	13	0
COc1ccccc1-c1nc(-c2cccc(C)c2)no1	3	-5	99*	8	0	-1
Cc1ccc2[nH]c3c(NCc4ccco4)ncnc3c2c1	-62	10	65*	6	5	-2
Oc1[nH]c2ccccc2c1C=Nc1ccc2c(c1)OCO2	-1	36*	-12	6	5	0
O=c1[nH]c(SCc2cccc(Cl)c2)nc2c1CCCC2	1	nt	nt	-2	nt	nt
CC(C)[C@H](NC(=O)OC(C)(C)C)c1nnc(SCC(=O)Nc2ccc(Br)cc2)o1	0	4	61*	-6	-3	-1
CCOC(=O)CN1CC23C=CC(O2)C(C(=O)Nc2cc(OC)ccc2OC)C3C1=O (configuration not stated)	14*	2	-20	-3	-1	-1
CN(Cc1ccccc1)S(=O)(=O)c1ccc(S(=O)(=O)N2CCN(CCC#N)CC2)cc1	2	-3	-30	5	4	0
COc1ccc(C2=C(N)c3ccccc3C2=O)cc1	3	0	-10	3	0	-1
Cc1ccc(-n2ncc3c(NCc4ccco4)ncnc32)c(C)c1	1	12	-1	-4	-4	-2
CC(=NCc1cccnc1)C1=C(O)c2ccccc2C1=O	4	37*	-36	5	6	-1
OC1(c2cccc(C(F)(F)F)c2)CCN(c2ncnc3c2[nH]c2ccc(F)cc23)CC1	-92	0	100*	4	7	-2
Fc1ccc2[nH]c3c(N4CCN(c5ccccc5)CC4)ncnc3c2c1	-7	-3	106*	1	-23	-6
COc1cccc(NC(=O)C2CCCN(S(=O)(=O)c3ccc(-n4cnnn4)cc3)C2)c1 (configuration not stated)	3	-2	4	8	10	-1
COc1ccc2c(Cl)c(C(N)=O)sc2c1	-1	18*	21	29*	50*	-1
O=S(=O)(c1cccc2cnccc12)N1CCCNCC1	2	7	28	nt	nt	-3
Cc1sc2c(c1C)c(=O)n(-c1ccccc1)c1nnc(C)n21	3	2	-23	10	8	0
SMILES	MMP-13 inhibitor	JNK3 inh	S1P1 ag pot	PKA inh	ROCK2 blocker	S1P3 ag
CC(=O)c1cccc(NC(=O)Nc2ccc(C(=O)N3CCOCC3)cc2)c1	7	-5	-1	6	-2	-1
COc1ccc(CCC(=O)Nc2nc3c(s2)CN(C)CC3)cc1OC	-11	-4	6	-1	109*	0
O=C(O)c1ccccc1NCN1C(=O)C2CC=C(Cl)CC2C1=O (configuration not stated)	-51	0	0	0	1	0
Cc1cc(NC(=O)C2CCCN(S(=O)(=O)c3cnc[nH]3)C2)ccc1Br (configuration not stated)	3	2	-16	6	4	0
Cc1nn(-c2nc3ccccc3s2)c(N)c1-c1ccccc1	3	-7	95*	-6	1	-1
CCCc1cc(=O)n2c(nc3ccccc32)[nH]1	-41	28*	nt	9	7	0
Cc1ccnc(NC(=O)CCCOc2cc(=O)n(C)c3ccccc23)c1	0	27*	-25	3	9	-1
COc1cccc(C(=O)OCn2nnc3ccccc3c2=O)c1	0	nt	nt	4	nt	nt
COc1ccc(OC)c2[nH]c(=O)c(CCNC(=O)C3CCCCC3)cc12	5	-2	9	-5	-3	-1
COC(=O)c1ccsc1NC(=O)CN1C(=O)CCC1=O	-6	-16	6	-2	-14	-2
Cc1ccc(S(=O)(=O)NCCc2ccncc2)cc1	2	-7	13	5	0	-2
Cc1noc(C)c1S(=O)(=O)N(CC(=O)Nc1ccc2c(c1)OCO2)c1ccc(C(C)C)cc1	2	1	79*	-7	-7	-2
CN(C)CCCN1C(=O)C(=O)/C(=C(/O)c2ccc3c(c2)OCCO3)C1c1ccccn1 (configuration not stated)	1	-1	4	11	6	-1
CCn1c(C)csc1=NC(=O)c1ccccc1	-3	3	-8	7	7	0
Cc1ccccc1Nc1nn2c(=O)c3ccccc3nc2s1	1	26*	16	7	0	0
COc1cc2c(=O)n(CCCN3CCOCC3)c(=S)[nH]c2c(OC)c1OC	2	1	-20	-5	2	0
CCc1cc(-c2[nH]ncc2-c2ccc3c(c2)OCO3)c(O)cc1O	-5	4	69*	2	7	-1
O=C(CSc1n[nH]c(-c2ccncc2)n1)c1ccccc1	-1	-4	-14	43*	105*	1
CCCS(=O)(=O)c1nnnn1-c1cccc(OC)c1	2	-1	116*	-5	-1	-2
c1ccc(-c2onc3cc4c(cc23)OCCO4)cc1	-9	22*	-28	6	1	-1
c1coc(CNc2ncnc3nc[nH]c23)c1	2	-4	2	17	25*	0
CCN(CC)c1ccc2cc(NC(=O)CCC(=O)O)c(=O)oc2c1	-23	-14	58*	-5	-1	-2
O=C(CSc1nnc(Cn2nnc3ccccc32)o1)N(Cc1ccc(F)cc1)c1ccccc1	4	-7	68*	-9	-7	-2
Cc1ccc(NC(=O)N2CCC(C(=O)NCC(C)C)CC2)cc1	1	3	5	8	3	1
Cc1oc2ccc(OCC(N)=O)cc2c1C(=O)OC(C)C	2	32*	17	-3	-1	-1
COc1ccc(CN(C(=O)CSc2nnc(-c3ccc(F)cc3)o2)c2ccc(F)cc2)cc1	0	1	11	8	3	0
